Drug uptake, IC50 and Selectivity ratio data for two compounds are collected here from ChEMBL document CHEMBL1148584, “Effect of polyamine homologation on the transport and biological properties of heterocyclic amidines” (J Med Chem, 2006).

In the first data set the test system is L1210. Put plainly: Intracellular level of putrescine in L1210 cells in the absence of DFMO at 20 uM. It is filed as functional, cell-based. Particulars: Mus musculus. A digest of the protocol: (§1)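 L1210 cells in RPMI 1640/10% FCS with 2 mM aminoguanidine, seeded at 4 × 10⁴ cells/mL. Conjugate, with or without 5 mM DFMO, added at seeding; cells cultured 48 h, washed in cold NaCl, and extracted with 0.2 N HClO₄. Conjugate and free putrescine, spermidine and spermine quantified by ion-pair HPLC (UV 254 nm, fluorescence ex 345/em 455 nm); normalised to protein. Student's t-test, p<0.05.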
As for `CNc1cccc2c1[C@H](C)C[C@]1(C)C(NCCCCN)=Nc3ccccc3[C@H]21`, the Drug uptake was 1.6 nmol/mg.

With `CC1C[C@]2(C)C(NCCCCN)=Nc3ccccc3[C@@H]2N(C)c2ccccc21` (stereo not given in full), the Drug uptake came to 0.85 nmol/mg.

The subject of another data set is L1210. Put plainly: Intracellular level of polyamine in L1210 cells in the presence of DFMO at 20 uM. To be noted: Mus musculus. It is filed as functional, cell-based. The essentials:
as §1
For the compound `CNc1cccc2c1[C@H](C)C[C@]1(C)C(NCCCCN)=Nc3ccccc3[C@H]21`, the Drug uptake is 8.2 nmol/mg.

As for `CC1C[C@]2(C)C(NCCCCN)=Nc3ccccc3[C@@H]2N(C)c2ccccc21` (stereo not given in full), the Drug uptake turned out to be 8.2 nmol/mg.

The subject of another data set is CHO-MG. Briefly: Inhibition of cell growth in CHO-MG cells in the presence of DFMO. It counts as functional, cell-based. Particulars: Cricetulus griseus. The essentials:
(§2)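 L1210 cells seeded at 5 × 10⁴ cells/mL with conjugate added at seeding; CHO/CHO-MG plated at 2 × 10³ cells/mL with conjugate added after overnight (24 h). 5 mM DFMO added together with conjugate; medium contains 2 mM aminoguanidine. After 48 h, growth read by MTT formazan absorbance at 540 nm. IC50 is 50% growth inhibition; mean of three determinations.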
Usually IC50 stands for the point on the concentration scale where inhibition reaches its midpoint. Regarding `CNc1cccc2c1[C@H](C)C[C@]1(C)C(NCCCCN)=Nc3ccccc3[C@H]21`, the IC50 is 30 µM.

Turning to `CC1C[C@]2(C)C(NCCCCN)=Nc3ccccc3[C@@H]2N(C)c2ccccc21` (stereo not given in full), the IC50 worked out at 24 µM.

In the next data set the target is Phosphodiesterase 1 (Bos taurus, UniProt Q01061+P14100). Put plainly: Inhibition of bovine calmodulin-activated cAMP dependent phosphodiesterase. It is filed as protein assay.
Details: not given
A digest of the protocol: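 Crude bovine heart PDE preparation containing calmodulin and Ca²⁺ (0.2 milliunit). Incubated 20 min at 37 °C with 0.1 mM [8-³H]cAMP and graded drug concentrations in 30 mM Tris-HCl, 3 mM MgSO₄, 0.6 mM AMP. Stopped with ZnSO₄; Ba(OH)₂ precipitated AMP with BaSO₄; supernatant radioactivity counted. IC50 is the concentration giving 50% inhibition.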
`CNc1cccc2c1[C@H](C)C[C@]1(C)C(NCCCCN)=Nc3ccccc3[C@H]21`: the IC50 worked out at 70 µM.

`CC1C[C@]2(C)C(NCCCCN)=Nc3ccccc3[C@@H]2N(C)c2ccccc21` (stereo not given in full) gave an IC50 of 116 µM.

The test system of another data set is CHO-MG. Briefly: Cellular uptake in CHO-MG cells at 25 uM. It counts as ADME, cell-based, Cricetulus griseus. Particulars: chinese hamster. A digest of the protocol:
(§3)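 CHO (RPMI 1640, 10% FCS, 2 mM aminoguanidine) and CHO-MG (plus L-proline) cells seeded at 2 × 10⁵ cells/mL. Conjugate added 24 h after seeding and cells harvested 24 h later, then washed in cold 0.14 M NaCl and sonicated in 0.2 N HClO₄. Supernatant analysed by ion-pair reversed-phase HPLC (n-octanesulfonate), expressed as nmol/mg protein; mean ± SD of three determinations.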
`CNc1cccc2c1[C@H](C)C[C@]1(C)C(NCCCCN)=Nc3ccccc3[C@H]21` showed a Drug uptake of 7.2 nmol/mg.

Consider `CC1C[C@]2(C)C(NCCCCN)=Nc3ccccc3[C@@H]2N(C)c2ccccc21` (stereo not given in full), for which the Drug uptake is recorded as 3.3 nmol/mg.

A further data set has as its system L1210. Briefly: Intracellular level of spermidine in L1210 cells in the presence of DFMO at 20 uM. It counts as functional, cell-based. Particulars: Mus musculus. A digest of the protocol:
as §1
On to `CNc1cccc2c1[C@H](C)C[C@]1(C)C(NCCCCN)=Nc3ccccc3[C@H]21`, for which the Drug uptake was 2.1 nmol/mg.

`CC1C[C@]2(C)C(NCCCCN)=Nc3ccccc3[C@@H]2N(C)c2ccccc21` (stereo not given in full): the Drug uptake amounted to 0.87 nmol/mg.

For another data set, the system named is L1210. Put plainly: Intracellular level of spermidine in L1210 cells in the absence of DFMO at 20 uM. It counts as functional, cell-based. Particulars: Mus musculus. A digest of the protocol: as §1
Turning to `CNc1cccc2c1[C@H](C)C[C@]1(C)C(NCCCCN)=Nc3ccccc3[C@H]21`, the Drug uptake was 14 nmol/mg.

`CC1C[C@]2(C)C(NCCCCN)=Nc3ccccc3[C@@H]2N(C)c2ccccc21` (stereo not given in full): the Drug uptake was 11 nmol/mg.

The next data set has as its system L1210. Briefly: Intracellular level of conjugate in L1210 cells in the absence of DFMO at 20 uM. To be noted: Mus musculus. It counts as functional, cell-based. The essentials:
as §1
For `CNc1cccc2c1[C@H](C)C[C@]1(C)C(NCCCCN)=Nc3ccccc3[C@H]21`, the Drug uptake worked out at 23 nmol/mg.

Take `CC1C[C@]2(C)C(NCCCCN)=Nc3ccccc3[C@@H]2N(C)c2ccccc21` (stereo not given in full): the Drug uptake is 13 nmol/mg.

A further data set relates to L1210. Put plainly: Intracellular level of spermine in L1210 cells in the presence of DFMO at 20 uM. It is filed as functional, cell-based. To be noted: Mus musculus. A digest of the protocol:
as §1
As for `CNc1cccc2c1[C@H](C)C[C@]1(C)C(NCCCCN)=Nc3ccccc3[C@H]21`, the Drug uptake stood at 10 nmol/mg.

Regarding `CC1C[C@]2(C)C(NCCCCN)=Nc3ccccc3[C@@H]2N(C)c2ccccc21` (stereo not given in full), the Drug uptake stood at 9 nmol/mg.

Another data set concerns L1210. Put plainly: Intracellular level of putrescine in L1210 cells in the presence of DFMO at 20 uM. It is filed as functional, cell-based. To be noted: Mus musculus. A digest of the protocol:
as §1
With `CNc1cccc2c1[C@H](C)C[C@]1(C)C(NCCCCN)=Nc3ccccc3[C@H]21`, the Drug uptake was found to be 1 nmol/mg.

As for `CC1C[C@]2(C)C(NCCCCN)=Nc3ccccc3[C@@H]2N(C)c2ccccc21` (stereo not given in full), the Drug uptake is 0.7 nmol/mg.

Test system in another data set: not listed separately
Briefly: Selectivity for uptake in CHO cell line over CHO-MG cell line at 25 uM.
Details: not given
It counts as functional, Cricetulus griseus. A digest of the protocol:
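Ratio of intracellular conjugate level in CHO over CHO-MG cells. Both lines were exposed to conjugate 24 h after seeding at 2 × 10⁵ cells/mL, for 24 h with 2 mM aminoguanidine in the medium. Levels were measured by ion-pair HPLC of perchloric extracts and normalised to protein (nmol/mg).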
Consider `CNc1cccc2c1[C@H](C)C[C@]1(C)C(NCCCCN)=Nc3ccccc3[C@H]21`, for which the Selectivity ratio is listed as 1.1.

As for `CC1C[C@]2(C)C(NCCCCN)=Nc3ccccc3[C@@H]2N(C)c2ccccc21` (stereo not given in full), the Selectivity ratio is recorded as 1.1.

Another data set concerns L1210. Briefly: Intracellular level of spermine in L1210 cells in the absence of DFMO at 20 uM. It is filed as functional, cell-based. To be noted: Mus musculus. A digest of the protocol:
as §1
The compound `CNc1cccc2c1[C@H](C)C[C@]1(C)C(NCCCCN)=Nc3ccccc3[C@H]21` displayed a Drug uptake of 8.9 nmol/mg.

Turning to `CC1C[C@]2(C)C(NCCCCN)=Nc3ccccc3[C@@H]2N(C)c2ccccc21` (stereo not given in full), the Drug uptake came out at 6.3 nmol/mg.

Another data set relates to CHO. Put plainly: Cellular uptake in CHO cells at 25 uM. It counts as ADME, cell-based, Cricetulus griseus. Particulars: chinese hamster. A digest of the protocol: as §3
For `CNc1cccc2c1[C@H](C)C[C@]1(C)C(NCCCCN)=Nc3ccccc3[C@H]21`, the Drug uptake is 8.1 nmol/mg.

For the compound `CC1C[C@]2(C)C(NCCCCN)=Nc3ccccc3[C@@H]2N(C)c2ccccc21` (stereo not given in full), the Drug uptake amounted to 3.6 nmol/mg.

Another data set concerns L1210. Put plainly: Inhibition of cell growth in L1210 cells in the presence of DFMO. It is filed as functional, cell-based. Particulars: Mus musculus. A digest of the protocol: as §2
Regarding `CNc1cccc2c1[C@H](C)C[C@]1(C)C(NCCCCN)=Nc3ccccc3[C@H]21`, the IC50 was found to be 56 µM.

On to `CC1C[C@]2(C)C(NCCCCN)=Nc3ccccc3[C@@H]2N(C)c2ccccc21` (stereo not given in full), for which the IC50 was determined as 54 µM.

The subject of the next data set is CHO. Briefly: Inhibition of cell growth in CHO cells in the presence of DFMO. It is filed as functional, cell-based. Particulars: Cricetulus griseus. The essentials: as §2
For the compound `CNc1cccc2c1[C@H](C)C[C@]1(C)C(NCCCCN)=Nc3ccccc3[C@H]21`, the IC50 came out at 57 µM.

Regarding `CC1C[C@]2(C)C(NCCCCN)=Nc3ccccc3[C@@H]2N(C)c2ccccc21` (stereo not given in full), the IC50 worked out at 45 µM.
